Assay results reported in ChEMBL document CHEMBL1143797, “Synthesis, characterization and in vitro biological studies of novel cyano derivatives of N-alkyl and N-aryl piperazine” (2007).
In brackets after ≈: the same amount, converted by molar mass. Activity calls are given as the source filed them. The calls are words filed in the database; no cut-off is given here.

How the values were obtained:
Staphylococcus aureus [1] = assay: Antibacterial activity against Staphylococcus aureus MTCCB 737 at 30 ug/disc after 48 hrs by disc diffusion method; format: functional; settings: for zone of inhibition at 30 µg/disc: read-out: IZ
Procedure, shortened: (§1)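 Compound-impregnated discs were placed on agar plates pre-inoculated with the bacterial strain and incubated at 37 °C. Zones of inhibition around the discs were read at 48 h. Gentamicin served as the standard control, alongside a solvent-only (DMSO) disc.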

[2] = system: Staphylococcus epidermidis; assay: Antibacterial activity against Staphylococcus epidermidis MTCCB 1824 at 30 ug/disc after 48 hrs by disc diffusion method; format: functional; settings: for zone of inhibition at 30 µg/disc: read-out: IZ; procedure, shortened: as §1
Pseudomonas aeruginosa [3] = assay: Antibacterial activity against Pseudomonas aeruginosa MTCCB 741 at 30 ug/disc after 48 hrs by disc diffusion method; format: functional; settings: for zone of inhibition at 30 µg/disc: read-out: IZ; procedure, shortened: as §1
Escherichia coli [4] = assay: Antibacterial activity against Escherichia coli MTCCB 1652 at 30 ug/disc after 48 hrs by disc diffusion method; format: functional; settings: for zone of inhibition at 30 µg/disc: read-out: IZ; procedure, shortened: as §1
Staphylococcus aureus [5] = assay: Antibacterial activity against Staphylococcus aureus MTCCB 737 after 18-20 hrs by broth dilution method; format: functional
Procedure, shortened: (§2)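 MIC was found by microbroth dilution in Mueller-Hinton broth with serial two-fold compound dilutions. The inoculum came from a 4–6 h broth culture adjusted to 0.5 McFarland, then diluted in broth to a final 3 × 10⁶ cfu/ml.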

[6] = system: Staphylococcus epidermidis; assay: Antibacterial activity against Staphylococcus epidermidis MTCCB 1824 after 18-20 hrs by broth dilution method; format: functional; procedure, shortened: as §2
Pseudomonas aeruginosa [7] = assay: Antibacterial activity against Pseudomonas aeruginosa MTCCB 741 after 18-20 hrs by broth dilution method; format: functional; procedure, shortened: as §2
Escherichia coli [8] = assay: Antibacterial activity against Escherichia coli MTCCB 1652 after 18-20 hrs by broth dilution method; format: functional; procedure, shortened: as §2
Aspergillus flavus [9] = assay: Antifungal activity against Aspergillus flavus ITCC 5192 by micro-broth dilution method; format: functional
Aspergillus niger [10] = assay: Antifungal activity against Aspergillus niger ITCC 5405 by micro-broth dilution method; format: functional
Aspergillus fumigatus [11] = assay: Antifungal activity against Aspergillus fumigatus ITCC 4517 by micro-broth dilution method; format: functional
Aspergillus flavus [12] = assay: Antifungal activity against Aspergillus flavus ITCC 5192 by percentage spore germination inhibition method; format: functional
Procedure, shortened: (§3)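 Compound serially double-diluted in culture medium in 96-well plates, triplicate wells per concentration. Each well inoculated with spore suspension of about 100 ± 5 spores and incubated at 37 °C for 16 h. Germinated and non-germinated spores counted by inverted microscope. MIC90 is the lowest concentration giving >90% inhibition of spore germination.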

Aspergillus niger [13] = assay: Antifungal activity against Aspergillus niger ITCC 5405 by percentage spore germination inhibition method; format: functional; procedure, shortened: as §3
Aspergillus fumigatus [14] = assay: Antifungal activity against Aspergillus fumigatus ITCC 4517 by percentage spore germination inhibition method; format: functional; procedure, shortened: as §3
HeLa = assay: Cytotoxicity against Hela cells at 30 ug after 48 hrs by MTT assay relative to gentamicin; format: functional, Homo sapiens
Procedure, shortened: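 HeLa cells were grown in DMEM with 10% heat-inactivated FBS and penicillin-streptomycin at 37 °C, 5% CO₂, seeded at 8 × 10³ cells/well and allowed 16 h to adhere. They were exposed to compound in serum-free DMEM for 4 h, then kept 48 h in growth medium. MTT was added for 2 h, formazan was dissolved in isopropanol/0.06 M HCl/0.5% SDS, and A540 was read. Viability is % of untreated cells, with gentamicin as comparator.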

Aspergillus flavus [15] = assay: Antifungal activity against Aspergillus flavus ITCC 5192 by disc diffusion method; format: functional
Procedure, shortened: (§4)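 Agar plates inoculated with Aspergillus spores; sterile 5.0 mm filter-paper discs loaded with test compound over a range of 750–1.46 (unit as printed unclear) and placed on the surface. Incubated at 37 °C; zones read at 24, 48 and 96 h. MIC was taken as the lowest concentration giving an inhibition zone of at least 6.0 mm diameter.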

Aspergillus niger [16] = assay: Antifungal activity against Aspergillus niger ITCC 5405 by disc diffusion method; format: functional; procedure, shortened: as §4
Aspergillus fumigatus [17] = assay: Antifungal activity against Aspergillus fumigatus ITCC 4517 by disc diffusion method; format: functional; procedure, shortened: as §4

Compound | zone of inhibition at 30 µg/disc (Staphylococcus aureus [1]) [mm] | zone of inhibition at 30 µg/disc [2] [mm] | zone of inhibition at 30 µg/disc (Pseudomonas aeruginosa [3]) [mm] | zone of inhibition at 30 µg/disc (Escherichia coli [4]) [mm] | MIC (Staphylococcus aureus [5]) [µg/mL] | MIC [6] [µg/mL] | MIC (Pseudomonas aeruginosa [7]) [µg/mL] | MIC (Escherichia coli [8]) [µg/mL] | MIC (Aspergillus flavus [9]) [µg/mL] | MIC (Aspergillus fumigatus [11]) [µg/mL] | MIC (Aspergillus flavus [12]) [µg/mL] | MIC (Aspergillus fumigatus [14]) [µg/mL] | Activity (Aspergillus niger [16]) | Activity (Aspergillus niger [10]) | Activity (Aspergillus niger [13]) | other results
N#CCCN1CCN(c2ccccc2)CC1 | 13 | 12 | 9 | 12 | 156 (≈ 726 µM) | 156 (≈ 726 µM) | 625 (≈ 2900 µM) | 156 (≈ 726 µM) | 500 (≈ 2320 µM) | 250 (≈ 1160 µM) | 250 (≈ 1160 µM) | 250 (≈ 1160 µM) |  |  |  | MIC (Aspergillus niger [10]): 500 µg/mL (≈ 2320 µM); MIC (Aspergillus niger [13]): 250 µg/mL (≈ 1160 µM); Activity (HeLa): 60%
CN1CCN(CC#N)CC1 | 12 | 8 | 9 | 12 | 310 (≈ 2230 µM) | 625 (≈ 4490 µM) | 625 (≈ 4490 µM) | 310 (≈ 2230 µM) | 500 (≈ 3590 µM) | 500 (≈ 3590 µM) | 250 (≈ 1800 µM) | 500 (≈ 3590 µM) |  |  |  | MIC (Aspergillus flavus [15]): 93.8 µg/disc; MIC (Aspergillus niger [16]): 93.7 µg/disc; MIC (Aspergillus niger [10]): 500 µg/mL (≈ 3590 µM); MIC (Aspergillus niger [13]): 250 µg/mL (≈ 1800 µM)
N#CCCN1CCN(Cc2ccccc2)CC1 |  |  |  |  |  |  |  |  |  |  |  |  |  |  |  | Activity (Staphylococcus aureus [1]): inactive; Activity [2]: inactive; Activity (Pseudomonas aeruginosa [3]): inactive; Activity (Staphylococcus aureus [5]): inactive; Activity [6]: inactive; Activity (Pseudomonas aeruginosa [7]): inactive
N#CCN1CCN(c2ccccc2)CC1 | 10 | 12 | 13 | 9 | 310 (≈ 1540 µM) | 156 (≈ 777 µM) | 156 (≈ 777 µM) | 310 (≈ 1540 µM) | 500 (≈ 2480 µM) | 500 (≈ 2480 µM) | 500 (≈ 2480 µM) | 250 (≈ 1240 µM) |  |  |  | MIC (Aspergillus niger [10]): 500 µg/mL (≈ 2480 µM); MIC (Aspergillus niger [13]): 250 µg/mL (≈ 1240 µM); Activity (HeLa): >95%
C[C@@H]1[C@H](O)[C@@H](C)/C=C/C=C/C=C/C=C/C=C/C=C/C=C/[C@H](O[C@@H]2O[C@H](C)[C@@H](O)[C@H](N)[C@@H]2O)C[C@@H]2O[C@](O)(C[C@@H](O)C[C@@H](O)[C@H](O)CC[C@@H](O)C[C@@H](O)CC(=O)O[C@H]1C)C[C@H](O)[C@H]2C(=O)O [AMPHOTERICIN B] |  |  |  |  |  |  |  |  | 5 (≈ 5.41 µM) | 5 (≈ 5.41 µM) | 5 (≈ 5.41 µM) | 5 (≈ 5.41 µM) |  |  |  | MIC (Aspergillus flavus [15]): 2.5 µg/disc; MIC (Aspergillus niger [16]): 2.5 µg/disc; MIC (Aspergillus fumigatus [17]): 2.5 µg/disc; MIC (Aspergillus niger [10]): 5 µg/mL (≈ 5.41 µM); MIC (Aspergillus niger [13]): 5 µg/mL (≈ 5.41 µM)
COc1ccccc1N1CCN(CC#N)CC1 | 9 | 8 | 8 | 10 | 625 (≈ 2700 µM) | 625 (≈ 2700 µM) | 625 (≈ 2700 µM) | 310 (≈ 1340 µM) |  |  |  |  |  |  |  | 
COc1ccccc1N1CCN(CCC#N)CC1 | 12 | 9 | 9 | 11 | 156 (≈ 637 µM) | 625 (≈ 2550 µM) | 625 (≈ 2550 µM) | 156 (≈ 637 µM) | 1000 (≈ 4080 µM) | 500 (≈ 2040 µM) | 500 (≈ 2040 µM) | 500 (≈ 2040 µM) | inactive | inactive | inactive | 
N#CCCN1CCNCC1 |  |  |  |  |  |  |  |  |  |  |  |  |  |  |  | Activity (Staphylococcus aureus [1]): inactive; Activity [2]: inactive; Activity (Pseudomonas aeruginosa [3]): inactive; Activity (Staphylococcus aureus [5]): inactive; Activity [6]: inactive; Activity (Pseudomonas aeruginosa [7]): inactive
N#CCN1CCN(c2ccccc2[N+](=O)[O-])CC1 |  |  |  |  |  |  |  |  |  |  |  |  |  |  |  | Activity (Staphylococcus aureus [1]): inactive; Activity [2]: inactive; Activity (Pseudomonas aeruginosa [3]): inactive; Activity (Staphylococcus aureus [5]): inactive; Activity [6]: inactive; Activity (Pseudomonas aeruginosa [7]): inactive; Activity (HeLa): 60%
GENTAMICIN |  |  |  |  | 9.8 | 19.5 | 19.5 | 19.5 |  |  |  |  |  |  |  | inhibition zone (IZ) (Staphylococcus aureus [1]): 20 mm; inhibition zone (IZ) [2]: 18 mm; inhibition zone (IZ) (Pseudomonas aeruginosa [3]): 19 mm; inhibition zone (IZ) (Escherichia coli [4]): 18 mm
N#CCN1CCN(Cc2ccccc2)CC1 | 18 | 10 | 13 | 9 | 19.5 (≈ 90.6 µM) | 310 (≈ 1440 µM) | 156 (≈ 726 µM) | 625 (≈ 2900 µM) |  |  |  |  | inactive | inactive | inactive | Activity (Aspergillus flavus [15]): inactive; Activity (Aspergillus flavus [9]): inactive; Activity (Aspergillus fumigatus [11]): inactive; Activity (Aspergillus flavus [12]): inactive
N#CCCN1CCN(CCO)CC1 | 18 | 11 | 15 | 15 | 19.5 (≈ 106 µM) | 310 (≈ 1690 µM) | 39.1 (≈ 213 µM) | 39.1 (≈ 213 µM) |  |  |  |  | inactive | inactive | inactive | Activity (Aspergillus flavus [15]): inactive; Activity (Aspergillus fumigatus [17]): inactive; Activity (Aspergillus flavus [9]): inactive; Activity (Aspergillus fumigatus [11]): inactive; Activity (Aspergillus flavus [12]): inactive; Activity (Aspergillus fumigatus [14]): inactive; Activity (HeLa): 60%
CN1CCN(CCC#N)CC1 | 10 | 11 | 19 | 18 | 310 (≈ 2030 µM) | 156 (≈ 1020 µM) | 19.5 (≈ 127 µM) | 39.1 (≈ 255 µM) |  |  |  |  | inactive | inactive | inactive | Activity (Aspergillus flavus [15]): inactive; Activity (Aspergillus fumigatus [17]): inactive; Activity (Aspergillus flavus [9]): inactive; Activity (Aspergillus fumigatus [11]): inactive; Activity (Aspergillus flavus [12]): inactive; Activity (Aspergillus fumigatus [14]): inactive
N#CCCN1CCN(CCC#N)CC1 | 11 | 9 | 11 | 10 | 310 (≈ 1610 µM) | 625 (≈ 3250 µM) | 156 (≈ 813 µM) | 625 (≈ 3250 µM) |  |  |  |  | inactive | inactive | inactive | Activity (Aspergillus flavus [15]): inactive; Activity (Aspergillus fumigatus [17]): inactive; Activity (Aspergillus flavus [9]): inactive; Activity (Aspergillus fumigatus [11]): inactive; Activity (Aspergillus flavus [12]): inactive
